A selection: hits, their analogues and other compounds. The true share with any hit is near 4.1%.
SMARCA2 act = SMARCA2 (BRM) function activators, primary screen, cell-based, luminescence, high throughput; MG213 cells, MMTV-luciferase reporter, dexamethasone, overnight; activation, % at 9.1 µM; hit rate 1% among 370,000; AID 652017, 2013; in the data active = activation above about 7.8%;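 note: 0% = vehicle wells and 100% = reference activator wells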
TAG inh = inhibitors of triacylglycerol accumulation, primary screen, cell-based, uHTS, fluorescence, H9c2. H9c2 cells, Nile Red lipid (TAG) fluorescence; cells loaded with 200 µM oleic acid. inhibition, % at 12.5 µM. hit rate 0.66% among 230,000;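 active = pattern-corrected inhibition of lipid staining of at least 50% with the nuclear-stain viability signal not falling by more than 50%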;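 note: 0% = DMSO wells and 100% = triacsin C control wells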
AHR act = AHR activators, primary screen, cell-based, luminescence, luciferase reporter, human | Aryl hydrocarbon receptor (Homo sapiens), P35869 | AHR-responsive luciferase reporter cells | activation, % at 5 µM | hit rate 2.5% among 320,000 | AID 2796, 2010; in the data active = activation above about 47%;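 note: 0% = vehicle wells and 100% = reference agonist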
Efflux pump mplx = inhibitors of Candida efflux pumps in yeast, primary screen, S. cerevisiae, Nile Red, multiplex; AID 485275, 2010; S. cerevisiae Candida pump triplex; inhibition, % at 10 µM; hit rate 0.44% among 330,000;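 active = plate passing quality check with inhibition over a set limit, or well fluorescence over plate mean plus 4 SD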;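 note: Nile Red retained in pooled yeast measured as flow cytometry median fluorescence; 0% = buffer negative control and 100% = Enniatin B positive control; higher means more Nile Red kept so more efflux inhibition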
TbMetRS inhib = T. brucei MetRS inhibitors, primary screen, biochemical, luminescence; purified T. brucei MetRS, ATP depletion, Kinase-Glo luminescence; methionyl-tRNA synthetase (Trypanosoma brucei brucei); inhibition, % at 11.9 µM; hit rate 0.4% among 360,000;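 active = inhibition above a per-plate cutoff of the control wells' mean inhibition plus 3 SD, cut at about 5.5% in these data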;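 note: 0% = DMSO wells median and 100% = median of wells with control inhibitor compound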
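Dosing: 11.9 µM compound single dose, 0.9% DMSO; Assay system: purified T. brucei MetRS enzyme; Measured by: Kinase-Glo luciferase luminescence reporting remaining unconsumed ATP; Schedule: 15 min plus 2 h at 25 °C.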
AHR act confirm = AHR activators, confirmation, cell-based, luminescence, luciferase reporter, human; shares compounds with AHR act; human cells, AHR-responsive luciferase reporter; activation, % at 9 µM; hit rate 87% among 2,300; AID 2845, 2010; in the data active = activation above about 49%;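 note: HepG2 hepatoma cells carrying a DRE-driven firefly luciferase reporter; 0% = vehicle wells and 100% = reference agonist wells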
PXR counter = human PXR activators, counter-screen for AHR activator project, cell-based, luciferase luminescence; shares compounds with AHR act; cell-based PXR reporter; activation, % at 11.6 µM; hit rate 88% among 2,300; AID 434939, 2010; in the data active = activation above about 11%;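 note: human hepatoma DPX-2 cells expressing full-length human PXR; 0% = DMSO and 100% = reference agonist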
Target sequence (O75469 whole entry, looked up): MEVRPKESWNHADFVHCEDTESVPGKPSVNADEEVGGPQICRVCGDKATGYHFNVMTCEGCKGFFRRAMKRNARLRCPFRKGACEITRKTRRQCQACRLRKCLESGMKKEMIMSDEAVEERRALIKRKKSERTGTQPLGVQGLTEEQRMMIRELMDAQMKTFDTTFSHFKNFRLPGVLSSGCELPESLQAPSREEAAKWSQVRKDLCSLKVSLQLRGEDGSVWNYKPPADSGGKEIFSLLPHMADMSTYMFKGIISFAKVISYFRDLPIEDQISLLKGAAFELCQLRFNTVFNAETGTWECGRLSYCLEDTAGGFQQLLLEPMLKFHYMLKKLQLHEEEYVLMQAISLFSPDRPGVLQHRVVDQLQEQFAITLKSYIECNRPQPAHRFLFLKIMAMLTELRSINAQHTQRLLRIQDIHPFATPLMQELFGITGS
Numbers without * were called inactive; / = no result shown.

SMILES	SMARCA2 act	TAG inh	AHR act	Efflux pump mplx	TbMetRS inhib	AHR act confirm	PXR counter
Fc1ccc(Br)cc1/C=N/N1CCN(c2ccccc2)CC1	0.2	-10.7	120.2*	0.6	-0.1	117.1*	17.8*
O=C(Nc1ccc2c(c1)OCO2)c1n[nH]c(=O)c2ccccc12	4.8	12.5	132.2*	-0.2	0.2	131.9*	42.5*
Cc1noc(C)c1S(=O)(=O)N(CC(=O)Nc1ccc2c(c1)OCO2)c1ccc(C(C)C)cc1	0.2	-0.5	79.7*	0.0	-0.9	83.6*	159.0*
CCOc1ccccc1NC(=O)Nc1ccncc1	-2.7	22.7	139.0*	3.9	0.0	86.3*	18.4*
Cc1ccc(NC(=O)CCC(=O)c2cccs2)cc1	2.6	6.2	-0.3	0.1	-1.3	/	/
Cc1cccc2cc3c(N)c(C(=O)N4CCOCC4)sc3nc12	1.8	8.8	81.1*	0.1	-0.4	78.1*	/
CC(C)CN1C(=O)[C@]2(CC(=O)N(C)C2c2ccccc2)c2cc(-n3cc(CCCC#N)nn3)ccc21 (stereo partly specified)	-4.1	/	/	/	/	/	/
O=S(=O)(c1ccc(F)cc1)N1CCCc2nc(-c3ccc(F)cc3)ccc21	-0.9	/	/	/	/	/	/
CCC(Oc1ccccc1OC)C(=O)Nc1ccc2c(c1)OCO2 (stereo unspecified)	-0.1	/	115.4*	0.1	-0.2	114.8*	56.1*
O=C(c1ccc2c(c1)OCO2)N1CCC2(CC1)Oc1ccc(Cl)cc1C(=O)C21CC(c2cccnc2)=NO1 (stereo unspecified)	-0.8	-6.2	0.3	0.1	-0.2	/	/
Cc1cc(C(=O)COc2ccccc2C(N)=O)c(C)n1C1CC1	1.9	-35.9	-8.7	-0.1	-0.1	/	/
O=S1(=O)c2ccc(N3CCN(Cc4ccccc4F)CC3)cc2Oc2ccccc2CN1Cc1cn(Cc2cccc(F)c2)nn1	-4.1	/	/	/	/	/	/
COC(=O)[C@@]12CCCCC3=C1N(CCC3)C(=O)[C@H]2CC(=O)NCc1cccs1	2.2	/	/	/	/	/	/
COc1ccc(NC(=O)C/C(C)=N/NC(=O)C(=O)Nc2cccc(Cl)c2C)c(OC)c1	-0.4	2.0	-5.3	0.1	0.1	/	/
Cc1nc2ccc(NC(=O)c3cc(Cl)ccc3F)cc2c(=O)[nH]1	7.7	/	/	/	/	/	/
C/C=C/C(=O)N1CCc2cc(S(=O)(=O)N(C)Cc3ccco3)ccc21	-3.7	/	/	/	/	/	/
Cc1ccc(OCc2csc(N)n2)cc1	0.6	-7.3	8.3	0.1	-0.8	/	/
c1ccc(-c2cccc3[nH]cc(-c4ccccc4)c23)cc1	-2.2	/	/	/	/	/	/
COc1ccc(-c2nnc(SCC(=O)Nc3ccc4cn[nH]c4c3)n2Cc2ccco2)cc1	-0.4	/	/	/	/	/	/
O=C(/C=C/Nc1ccc(F)cc1F)c1ccc(Br)cc1	1.9	-9.9	90.3*	-0.1	-0.9	90.0*	12.1*
O=C(NC(=S)Nc1ccc(F)c(Cl)c1)C1CC1	-2.0	5.9	92.6*	0.0	-0.4	95.3*	/
Cc1cc(C)cc(C(=O)NCc2ccc3c(c2)OCO3)c1	-0.3	-14.9	105.7*	-0.2	-0.6	75.3*	51.6*
Cn1ccsc1=NC(=O)c1ccc(OC(F)(F)F)cc1	3.2	/	98.0*	0.3	-1.2	109.1*	23.8*
CC(C)NC(=O)COc1ccc(S(=O)(=O)N2CCCC2)cc1	0.2	/	87.0*	0.0	-0.5	-3.5	15.6*
O=C(Nc1cc(Cl)cc(Cl)c1)c1cccc(OC(F)F)c1	-4.6	/	80.6*	0.2	-0.4	94.5*	43.6*
SMILES	SMARCA2 act	TAG inh	AHR act	Efflux pump mplx	TbMetRS inhib	AHR act confirm	PXR counter
O=C(NNC(=O)C1CC1)c1cc2cc3ccccc3nc2s1	-0.8	/	109.8*	0.5	-0.8	72.1*	12.1*
COC(=O)[C@]12C[C@H](CC(=O)N3CCN(C(=O)C4CC4)CC3)C(=O)N(Cc3ccc(Cl)cc3Cl)C1=C[C@H](C(C)(C)C)O[C@@H]2C	-2.1	/	/	/	/	/	/
CC1(c2nnnn2-c2ccc3c(c2)OCCO3)CSCC(=O)N1CCc1c[nH]c2ccccc12 (stereo unspecified)	-0.7	/	/	/	/	/	/
Cc1ccc2c(c1)CCCN2C(=O)Nc1ccc2c(c1)OCO2	3.8	17.7	106.3*	0.0	-0.1	95.6*	82.9*
CCOc1ccccc1NC(=O)NCc1ccc2c(c1)OCO2	-1.2	-42.2	97.4*	-0.5	-0.3	73.9*	39.6*
CCc1nc2cc(C)nn2c2nc3ccccc3n12	-2.2	2.4	90.9*	0.3	0.2	98.9*	29.6*
Cc1c(C(=O)N/N=C/c2ccc(-c3ccccc3[N+](=O)[O-])o2)sc(N)c1C#N	2.6	/	133.4*	0.6	0.6	162.8*	50.4*
O=C(CNCc1ccccc1[N+](=O)[O-])N1CCC2(CC1)OCCO2	-0.2	/	/	/	/	/	/
O=c1c2cccnc2[nH]c(=S)n1Cc1ccccc1	-2.0	/	-0.5	0.2	0.2	/	/
CCN1C(=O)C(CC(=O)Nc2ccc(OC)cc2)N(CCN2CCOCC2)C1=S (stereo unspecified)	-1.5	6.6	0.1	-0.2	-0.7	/	/
COc1ccc(-c2[nH]c(-c3cc(OC)c4c(c3)OCO4)nc2-c2ccccc2)cc1	-2.8	23.3	107.2*	-0.2	0.6	54.0*	56.9*
CCCn1c(Nc2nc3ccccc3n2C)nc2ccccc21	-3.3	150.9	3.1	0.2	-0.7	/	/
COc1ccc2c(c1)CCCN2C(=O)C1CCCN(S(=O)(=O)c2cccc3ccccc23)C1 (stereo unspecified)	-6.8	/	/	/	/	/	/
Cc1ccc(N(C(=O)Cn2nnc(-c3ccccc3)n2)C(C(=O)NC2CCCCC2)c2ccccn2)cc1C (stereo unspecified)	-3.4	-8.3	2.6	-0.1	0.5	/	/
O=C(Nc1cccc(-c2csc(Nc3ccc(Cl)cc3)n2)c1)c1ccccc1	1.2	41.7	93.1*	0.1	-0.3	95.2*	22.2*
Cc1ccccc1N1CCN(C2CCCN(C(=O)c3cc[n+]([O-])cc3)C2)CC1 (stereo unspecified)	2.0	/	-1.5	-0.1	-0.3	/	/
O=C(/C=C/Nc1ccc(F)cc1F)c1cccs1	7.0	/	86.5*	-0.2	-0.2	108.1*	86.1*
CCCn1c(-c2cccs2)nc2nc3ccccc3nc21	-4.2	/	100.3*	-0.1	0.1	147.3*	37.0*
O=C(NC1CCCCN(Cc2cccc(Cl)c2)C1=O)c1cccc(F)c1 (stereo unspecified)	-4.8	/	/	/	/	/	/
Cc1ccnc(Nc2nc(-c3ccc(F)cc3)cs2)c1	0.7	3.4	165.2*	0.0	-1.4	132.2*	15.4*
Cc1ccc(NC(=O)NCCCN2CCOCC2)cc1	3.2	-6.9	2.1	0.2	-0.7	/	/
Cc1cc(C)n(-c2nc(-c3ccccc3)cs2)n1	2.8	3.2	37.4	0.0	0.0	/	/
O=C(Nc1ccc2c(c1)OCO2)c1ccc(Cl)nc1	3.5	1.5	88.5*	0.0	-0.7	149.2*	23.5*
C[C@]12CS(=O)(=O)C[C@H]1SC(=S)N2c1ccccc1	0.0	0.8	1.8	-0.1	-0.2	/	/

Screens: PubChem BioAssay, several laboratories
